Three compounds from ChEMBL document CHEMBL2203235, “Optimization of a natural product-based class of γ-secretase modulators” (J Med Chem, 2012) can be followed below.

The term IC50 denotes the concentration that inhibits the measured activity by half. As usually defined, the inhibition is the drop in the measured response relative to a control, in per cent.

Series [1] in a line: Modulation of gamma-secretase assessed as increase in amyloid beta 38 level by cell based assay.
Series [2] can be described thus: Modulation of gamma-secretase assessed as reduction in amyloid beta 42 level by cell based assay.
Series [3] is described as follows: Modulation of gamma-secretase assessed as reduction in amyloid beta 40 level by cell based assay.
A short description of series [4]: Modulation of gamma secretase in CHO-2B7 cells assessed as reduction in amyloid beta 42 level after 5 hrs by MSD ELISA. Type of series: cell-based. The settings on record: Cricetulus griseus, CHO-2B7, 5 h.
The subject of series [5] is Mus musculus. The series can be described thus: Antialzheimer activity in CD1 mouse assessed as reduction in amyloid beta 38 level at 30 mg/kg, po at 6 hrs relative to vehicle-treated control. The format is functional. The arrangement: scale not given: the % may be the effect or the level left. A digest of the protocol: (§1)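 CD-1 mice received a single IP or PO dose (n = 12 per group) and were sampled at 6 h. Plasma and brain drug concentrations were measured in μM. Aβ42, Aβ40 and Aβ38 in brain homogenate are expressed as percent lowering versus vehicle. Statistical significance was assessed against vehicle.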

Series [6] in a line: Modulation of gamma secretase in CHO-2B7 cells assessed as reduction in amyloid beta 38 level after 5 hrs by MSD ELISA. Type of series: cell-based. The settings on record: Cricetulus griseus, CHO-2B7, 5 h. On the technique in general: ELISA stands for enzyme-linked immunosorbent assay.
Series [7] is described as follows: Modulation of gamma secretase in CHO-2B7 cells assessed as reduction in amyloid beta 40 level after 5 hrs by MSD ELISA. The settings on record: Cricetulus griseus, CHO-2B7, 5 h. Type of series: cell-based.
Series [8] deals with CHO. Briefly: Modulation of gamma secretase in CHO cells expressing human APP assessed as increase in amyloid beta (1 to 37) level at 2 uM after 6 hrs by LC/MS/MS analysis relative to control. Type of series: cell-based. Particulars: Cricetulus griseus. An outline of the steps:
(§2)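 Cells were treated at 3 μM or 2 μM. Secreted Aβ peptides (Aβ37, 38, 39, 40, 42) were quantified by immunoprecipitation followed by LC/MS/MS. Changes are expressed relative to vehicle-treated cells.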

In series [9] the test system is Mus musculus. The series can be described thus: Antialzheimer activity in CD1 mouse assessed as reduction in amyloid beta 42 level at 100 mg/kg, po at 6 hrs relative to vehicle-treated control. Type of series: functional. Details: scale not given: the % may be the effect or the level left. A digest of the protocol:
as §1

The subject of series [10] is CHO. Briefly: Modulation of gamma secretase in CHO cells expressing human APP assessed as reduction in amyloid beta (1 to 42) level at 2 uM after 6 hrs by LC/MS/MS analysis relative to control. The format is cell-based. The arrangement: scale not given: the % may be the effect or the level left. Particulars: Cricetulus griseus. A digest of the protocol: as §2
For series [11], the system named is Mus musculus. The series can be described thus: Antialzheimer activity in CD1 mouse assessed as reduction in amyloid beta 38 level at 10 mg/kg, po QD for 5 days at 8 hrs post-last dose relative to vehicle-treated control. Details: scale not given: the % may be the effect or the level left.
The nature of series [12]: Inhibition of gamma secretase in CHO-2B7 cells assessed as reduction in total amyloid beta level after 5 hrs by MSD ELISA. Particulars: Cricetulus griseus, CHO-2B7, 5 h. The format is cell-based.
Series [13] relates to Mus musculus. The series can be described thus: Antialzheimer activity in CD1 mouse assessed as reduction in amyloid beta 42 level at 10 mg/kg, po QD for 5 days at 8 hrs post-last dose relative to vehicle-treated control. Details: scale not given: the % may be the effect or the level left.
In series [14] the test system is CHO. The series can be described thus: Modulation of gamma secretase in CHO cells expressing human APP assessed as increase in amyloid beta (1 to 39) level at 2 uM after 6 hrs by LC/MS/MS analysis relative to control. The format is cell-based. Particulars: Cricetulus griseus. A digest of the protocol:
as §2

Series [15] relates to Mus musculus. The series can be described thus: Antialzheimer activity in CD1 mouse assessed as reduction in amyloid beta 40 level at 100 mg/kg, po at 6 hrs relative to vehicle-treated control. Type of series: functional. Details: scale not given: the % may be the effect or the level left. A digest of the protocol: as §1
The subject of series [16] is Mus musculus. The series can be described thus: Antialzheimer activity in CD1 mouse assessed as reduction in amyloid beta 38 level at 100 mg/kg, po at 6 hrs relative to vehicle-treated control. Details: scale not given: the % may be the effect or the level left. Type of series: functional. A digest of the protocol: as §1
In series [17] the test system is CHO. Briefly: Modulation of gamma secretase in CHO cells expressing human APP assessed as reduction amyloid beta (1 to 38) level at 2 uM after 6 hrs by LC/MS/MS analysis relative to control. Particulars: Cricetulus griseus. Details: scale not given: the % may be the effect or the level left. The format is cell-based. An outline of the steps: as §2
Series [18] concerns Mus musculus. Briefly: Antialzheimer activity in CD1 mouse assessed as reduction in amyloid beta 40 level at 30 mg/kg, po at 6 hrs relative to vehicle-treated control. Type of series: functional. The arrangement: scale not given: the % may be the effect or the level left. An outline of the steps:
as §1

Series [19] deals with Mus musculus. Briefly: Antialzheimer activity in CD1 mouse assessed as reduction in amyloid beta 42 level at 30 mg/kg, po at 6 hrs relative to vehicle-treated control. Type of series: functional. The arrangement: scale not given: the % may be the effect or the level left. A digest of the protocol:
as §1

Series [20] relates to CHO. The series can be described thus: Modulation of gamma secretase in CHO cells expressing human APP assessed as amyloid beta (1 to 40) level at 2 uM after 6 hrs by LC/MS/MS analysis (reference value: 10.2 ng). Type of series: cell-based. Particulars: Cricetulus griseus. An outline of the steps: as §2
For series [21], the system named is Mus musculus. Briefly: Antialzheimer activity in CD1 mouse assessed as reduction in amyloid beta 38 level at 50 mg/kg, po QD for 5 days at 8 hrs post-last dose relative to vehicle-treated control. The arrangement: scale not given: the % may be the effect or the level left.
Series [22] has as its system Mus musculus. Briefly: Antialzheimer activity in CD1 mouse assessed as reduction in amyloid beta 40 level at 10 mg/kg, po QD for 5 days at 8 hrs post-last dose relative to vehicle-treated control. Details: scale not given: the % may be the effect or the level left.
The test system of series [23] is Mus musculus. The series can be described thus: Antialzheimer activity in CD1 mouse assessed as reduction in amyloid beta 40 level at 50 mg/kg, po QD for 5 days at 8 hrs post-last dose relative to vehicle-treated control. The arrangement: scale not given: the % may be the effect or the level left.
Series [24] relates to SUP-T1. Briefly: Inhibition of notch-mediated NICD release in human SUP-T1 cells at 4 uM after 18 hrs by immunoblotting assay. Type of series: cell-based. (In western blotting, separated proteins are transferred to a membrane and probed.)
The nature of series [25]: Ratio of drug uptake in brain to plasma in CD1 mouse at 1 mg/kg, iv at 6 hrs. The settings on record: brain and plasma.
The nature of series [26]: Ratio of drug uptake in brain to plasma in P-gp knockout mouse at 10 mg/kg, ip at 6 hrs. The settings on record: brain and plasma, read-out: BPR. Details: dose 10 mg/kg, route intraperitoneal. Type of series: ADME, organism-based. An outline of the steps: (§3)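 Dosing was 10 mg/kg IP in MDR1 (P-gp) knockout mice and, identically, in wild-type FVB mice. Brain and plasma levels were taken 6 h after dosing to give a brain-to-plasma ratio.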

The nature of series [27]: Drug uptake in CD1 mouse brain at 1 mg/kg, iv at 6 hrs.
Series [28] in a line: Ratio of drug uptake in brain to plasma in FVB mouse at 10 mg/kg, ip at 6 hrs. The format is ADME, organism-based. Details: dose 10 mg/kg, route intraperitoneal. Particulars: brain and plasma, read-out: BPR. An outline of the steps: as §3
Series [29] can be described thus: Plasma concentration in CD1 mouse at 1 mg/kg, iv at 6 hrs.
In series [30] the test system is Liver microsomes. Briefly: Metabolic stability in human liver microsomes at 1 uM after 60 mins by LC/MS/MS analysis. The settings on record: 1 h. On the technique in general: Liver microsomes are vesicles of endoplasmic reticulum, rich in cytochrome P450 enzymes.

Structures are written as SMILES.

`CC(=O)O[C@@H]([C@H]1C[C@@H](C)C2=C(O1)[C@H](O)[C@@]1(C)[C@@H]3CC[C@H]4C(C)(C)[C@@H](O[C@@H]5OC[C@@H](O)[C@H](O)[C@H]5O)CC[C@@]45C[C@@]35CC[C@]21C)C(C)(C)O`: the IC50 in series [1] is 0.061 µM; in series [2], 0.1 µM; in series [3], 2.7 µM.
`CCO[C@@H]([C@H]1C[C@@H](C)[C@H]2[C@H](O1)[C@H](O)[C@@]1(C)[C@@H]3CC[C@H]4C(C)(C)[C@@H](O[C@H]5CN(C6CN(C)C6)CCO5)CC[C@@]45C[C@@]35CC[C@]21C)C(C)(C)O`: the IC50 in [4] worked out at 0.1 µM; in series [6], 0.16 µM; in series [7] it was 2.1 µM; in series [12], 14 µM. Besides, the Activity in [5] came out at 16%; in series [8], 380%; in series [9], 26%; in series [10] it was 83%; in series [11], 13%; in series [13] it was 9%. Also, the Activity in [14] was determined as 530%; in series [15], 15%; in series [16], 31%; in series [17], 33%; in series [18], 9%; in series [19] it was 16%. Besides, the Activity in series [20] was 11.4 ng; in series [21], 38%; in [22] it was 7%; in series [23], 10%. Moreover, in series [24], the inhibition is 0%.
As for `CC(C)[C@@H](OC(=O)N1CCC1)[C@H]1C[C@@H](C)[C@H]2[C@H](O1)[C@H](O)[C@@]1(C)[C@@H]3CC[C@H]4C(C)(C)[C@@H](OC(=O)N(C)C5CN(C)C5)CC[C@@]45C[C@@]35CC[C@]21C`, the IC50 came to 0.091 µM in series [4] and 5.4 µM in series [7]. Moreover, the Kp at 6 h in [25] is 0.04; in series [26] it was 3.1; in [28] it was 0.035. Moreover, the results for the concentration at 6 h in series [27] and in series [29] were 0.011 µM and 0.274 µM, respectively. Further, the Stability result in [30] is “Stable”.
